{"source": "ChEMBL document CHEMBL4354811", "about": "“Discovery of Novel Aryl Carboxamide Derivatives as Hypoxia-Inducible Factor 1α Signaling Inhibitors with Potent Activities of Anticancer Metastasis” (J Med Chem, 2019)", "key": {"[1]": {"target": "Hypoxia-inducible factor 1-alpha (Homo sapiens) (UniProt Q16665)", "sequence (Q16665 whole entry, looked up)": "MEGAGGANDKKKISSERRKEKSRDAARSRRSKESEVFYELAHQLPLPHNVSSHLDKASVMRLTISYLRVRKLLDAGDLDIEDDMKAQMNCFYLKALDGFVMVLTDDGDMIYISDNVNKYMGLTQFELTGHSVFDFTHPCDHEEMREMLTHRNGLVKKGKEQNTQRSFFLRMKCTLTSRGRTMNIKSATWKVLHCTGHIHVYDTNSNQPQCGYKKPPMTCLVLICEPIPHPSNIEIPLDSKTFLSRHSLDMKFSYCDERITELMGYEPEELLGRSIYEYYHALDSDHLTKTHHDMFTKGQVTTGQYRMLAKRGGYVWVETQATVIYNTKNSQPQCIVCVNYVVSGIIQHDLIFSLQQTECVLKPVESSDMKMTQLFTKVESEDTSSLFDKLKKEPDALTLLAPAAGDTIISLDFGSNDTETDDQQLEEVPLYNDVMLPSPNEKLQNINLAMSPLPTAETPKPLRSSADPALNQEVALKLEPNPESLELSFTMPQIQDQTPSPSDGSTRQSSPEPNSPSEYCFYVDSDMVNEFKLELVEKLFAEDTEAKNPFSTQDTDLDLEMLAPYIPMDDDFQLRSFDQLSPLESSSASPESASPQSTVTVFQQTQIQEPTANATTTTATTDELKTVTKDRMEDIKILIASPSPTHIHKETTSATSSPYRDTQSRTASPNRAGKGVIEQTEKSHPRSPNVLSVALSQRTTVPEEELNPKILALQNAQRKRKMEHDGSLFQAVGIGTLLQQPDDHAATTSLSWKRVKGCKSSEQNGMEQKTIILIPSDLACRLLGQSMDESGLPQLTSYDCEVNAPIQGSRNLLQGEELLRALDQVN", "test": "(§1) Potency index, ratio of IC50 for 2-Methyl-N-phenethylthiazole-4-carboxamide to IC50 for test compound for inhibition of HIF1alpha transcriptional activity in hypoxia-induced human HCCLM3 cells incubated with compound under normoxia for 1 hr followed by hypoxia induction and measured after 24 hrs by HRE-dependent dual luciferase reporter gene assay"}, "[2]": {"species_on_record": "Danio rerio", "test": "Antiangiogenic activity in […]/EGFP transgenic zebrafish embryo assessed as destruction of subintestinal vessel at 0.5 to 1 uM incubated for 24 hrs by confocal microscopic method", "assay_type": "functional, organism-based", "summary_of_the_method": "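Transgenic zebrafish with GFP-labeled vascular endothelium; embryos selected, […], exposed 24 h to 0.5 or 1 μM (DMSO vehicle, n = 10; apatinib 0.5 μM reference); SIVs imaged by confocal microscopy and counted per field; means ± SD, three independent experiments.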"}, "[3]": {"tested_on": "HUVEC", "test": "Antiangiogenic activity in HUVEC assessed as suppression of capillary-like tubule formation at 2 to 5 uM incubated under hypoxia for 12 hrs by inverted microscopic method", "assay_type": "functional, cell-based", "settings": "Homo sapiens", "summary_of_the_method": "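HUVECs seeded on matrigel-precoated wells under hypoxia, treated at 2 or 5 μM; capillary-like tubule branches photographed; representative of three independent experiments.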"}, "[4]": {"tested_on": "MDA-MB-231", "test": "Inhibition of HIF1alpha accumulation in hypoxia-induced human MDA-MB-231 cells incubated with compound under normoxia for 1 hr followed by hypoxia induction and measured after 24 hrs by Western blot analysis", "assay_type": "functional, cell-based", "summary_of_the_method": "(§2)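 MDA-MB-231, SKOV3 and HeLa cells exposed to hypoxia with compound at a range of concentrations; HIF-1α accumulation assessed by western blot.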"}, "[5]": {"tested_on": "MDA-MB-231", "test": "Induction of apoptosis in human MDA-MB-231 cells at 2 to 10 uM incubated for 24 hrs", "assay_type": "cell-based", "settings": "mda-mb-231, 24 h"}, "[6]": {"test": "Toxicity in BALB/c nude mouse xenografted with human MDA-MB-231 cells stable expressing luciferase assessed as change in body weight at 15 to 30 mg/kg, ip administered every 2 days for 3 weeks starting at 24 hrs post-trensfection", "assay_type": "organism-based", "settings": "in vivo", "summary_of_the_method": "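Tail-vein luciferase MDA-MB-231 lung-metastasis model in BALB/c nude mice; 15 or 30 mg/kg i.p. every 2 days for 20 days from 24 h post-injection; body weight recorded at study end.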"}, "[7]": {"tested_on": "MDA-MB-231", "test": "(§3) Antimetastatic activity against human MDA-MB-231 cells stable expressing luciferase xenografted in ip dosed BALB/c nude mouse assessed as reduction in lung colonization of tumor cells administered every 2 days for 3 weeks starting at 24 hrs post-trensfection and measured at 24 hrs after final doses by H and E staining method", "assay_type": "functional, organism-based", "summary_of_the_method": "(§4)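 Luciferase-expressing MDA-MB-231 cells injected into tail vein of BALB/c nude mice; i.p. vehicle or 15 and 30 mg/kg starting 24 h later, every 2 days for 20 days; bioluminescence imaged 24 h after last dose; lungs examined by H&E histology; n = 4 per group, mean ± SD.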"}, "[8]": {"tested_on": "SK-OV-3", "test": "Inhibition of HIF1alpha accumulation in hypoxia-induced human SKOV3 cells incubated with compound under normoxia for 1 hr followed by hypoxia induction and measured after 24 hrs by Western blot analysis", "assay_type": "functional, cell-based", "summary_of_the_method": "as §2"}, "[9]": {"tested_on": "MDA-MB-231", "test": "Induction of E-cadherin protein expression in human MDA-MB-231 cells incubated with compound under normoxia for 1 hr followed by hypoxia induction and measured after 24 hrs by Western blot analysis", "assay_type": "functional, cell-based", "summary_of_the_method": "(§5)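 MDA-MB-231 cells given 2, 5 or 10 μM under normoxia 1 h, then hypoxia 24 h; E-cadherin, vimentin, MMP-2, MMP-9 by western blot, GAPDH loading control; three independent experiments.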"}, "[10]": {"tested_on": "MDA-MB-231", "test": "Inhibition of vimentin protein expression in human MDA-MB-231 cells incubated with compound under normoxia for 1 hr followed by hypoxia induction and measured after 24 hrs by Western blot analysis", "assay_type": "functional, cell-based", "summary_of_the_method": "as §5"}, "[11]": {"tested_on": "HUVEC", "test": "Antiangiogenic activity in HUVEC assessed as disruption in capillary-like tubule formation at 5 uM incubated under hypoxia for 12 hrs by inverted microscopic method", "assay_type": "functional, Homo sapiens", "summary_of_the_method": "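HUVECs on matrigel-precoated wells, incubated under hypoxia with 5 μM compound; tubule branches photographed; three independent experiments.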"}, "[12]": {"test": "Cytotoxicity against human HCCLM3 cells assessed as reduction in cell viability incubated for 48 hrs by MTT assay", "assay_type": "cell-based"}, "[13]": {"tested_on": "HUVEC", "test": "Antiangiogenic activity in HUVEC assessed as reduction in VEGF mRNA expression incubated with compound under normoxia for 1 hr followed by hypoxia induction and measured after 24 hrs by real time-PCR analysis", "assay_type": "functional, cell-based", "settings": "Homo sapiens", "summary_of_the_method": "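HUVECs treated with 0.5 or 1 μM; VEGF mRNA by real-time PCR, normalized to GAPDH, compared with normoxia and untreated hypoxic controls; means ± SD of three independent experiments.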"}, "[14]": {"target": "Hypoxia-inducible factor 1-alpha (Homo sapiens) (UniProt Q16665)", "test": "Inhibition of HIF1alpha transcriptional activity in hypoxia-induced human HCCLM3 cells co-transfected with luciferase reporter plasmid containing five copies of HREs and pRL-SV40 plasmid encoding Renilla luciferase at 10 uM incubated with compound under normoxia for 1 hr followed by hypoxia induction and measured after 24 hrs by HRE-dependent dual luciferase reporter gene assay relative to control", "summary_of_the_method": "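LM3 cells co-transfected with firefly luciferase reporter carrying five HRE copies plus pRL-SV40 Renilla plasmid; after transfection treated and kept under hypoxia; firefly luminescence normalized to Renilla. Single-point inhibition rate at 10 μM; IC50 for selected compounds.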"}, "[15]": {"tested_on": "MDA-MB-231", "test": "Downregulation of MMP2 protein expression in human MDA-MB-231 cells incubated with compound under normoxia for 1 hr followed by hypoxia induction and measured after 24 hrs by Western blot analysis", "assay_type": "functional, cell-based", "summary_of_the_method": "as §5"}, "[16]": {"tested_on": "MDA-MB-231", "test": "Inhibition of cell growth in human MDA-MB-231 cells at 2 to 10 uM incubated for 24 hrs", "assay_type": "cell-based", "settings": "mda-mb-231, 24 h"}, "[17]": {"tested_on": "MDA-MB-231", "test": "Inhibition of cell migration in human MDA-MB-231 cells incubated with compound under normoxia for 1 hr followed by hypoxia induction and measured after 24 hrs by wound healing assay based inverted microscopic method", "assay_type": "functional", "summary_of_the_method": "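Wound-healing: monolayer of MDA-MB-231 scratched, treated 2, 5, 10 μM or DMSO under normoxia 1 h then hypoxia 24 h; wound closure imaged; three independent experiments.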"}, "[18]": {"tested_on": "MDA-MB-231", "test": "Downregulation of MMP9 protein expression in human MDA-MB-231 cells incubated with compound under normoxia for 1 hr followed by hypoxia induction and measured after 24 hrs by Western blot analysis", "assay_type": "functional, cell-based", "summary_of_the_method": "as §5"}, "[19]": {"tested_on": "HUVEC", "test": "Antiproliferative activity against HUVEC at 2 to 5 uM", "assay_type": "cell-based", "settings": "human"}, "[20]": {"tested_on": "HeLa", "test": "Inhibition of HIF1alpha accumulation in hypoxia-induced human HeLa cells incubated with compound under normoxia for 1 hr followed by hypoxia induction and measured after 24 hrs by Western blot analysis", "assay_type": "functional, cell-based", "summary_of_the_method": "as §2"}, "[21]": {"tested_on": "MDA-MB-231", "test": "as §3, with “dose” for “doses”, “bioluminescent imaging assay” for “H and E staining method”", "assay_type": "functional, organism-based", "summary_of_the_method": "as §4"}, "[22]": {"target": "Hypoxia-inducible factor 1-alpha (Homo sapiens) (UniProt Q16665)", "test": "Induction of HIF1alpha (unknown origin) degradation"}, "[23]": {"target": "Hypoxia-inducible factor 1-alpha (Homo sapiens) (UniProt Q16665)", "test": "as §1, with “LW6” for “2-Methyl-N-phenethylthiazole-4-carboxamide”"}, "[24]": {"tested_on": "MDA-MB-231", "test": "Inhibition of cell invasion in human MDA-MB-231 cells incubated with compound under normoxia for 1 hr followed by hypoxia induction and measured after 24 hrs by transwell assay/crystal violet staining based inverted microscopic method", "assay_type": "functional", "summary_of_the_method": "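Transwell with MDA-MB-231 cells in upper chamber on matrigel-precoated inserts; 2, 5, 10 μM under normoxia 1 h then hypoxia 24 h; invaded cells stained with crystal violet and counted; three experiments, means ± SD.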"}, "[25]": {"tested_on": "HCCLM3", "test": "Inhibition of HIF1alpha accumulation in hypoxia-induced human HCCLM3 cells at 10 uM incubated with compound under normoxia for 1 hr followed by hypoxia induction and measured after 24 hrs by Western blot analysis", "assay_type": "functional, cell-based", "summary_of_the_method": "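LM3 cells treated at 10 μM under hypoxia; HIF-1α protein by western blot, LW6 as reference.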"}}, "note": "The source made the active and inactive calls. The calls are words filed in the database; no cut-off is given here."}
{"smiles": "COc1ccccc1-c1ccc(C(=O)NCCc2ccccc2F)nc1", "values": [{"measurement": "Ratio IC50", "setting": "[1]", "value": 170}, {"measurement": "Activity", "setting": "[2]", "value": "Active"}, {"measurement": "Activity", "setting": "[3]", "value": "Active"}, {"measurement": "inhibition", "setting": "[4]", "value": "Dose-dependent effect"}, {"measurement": "Activity", "setting": "[5]", "value": "Non-Toxic"}, {"measurement": "Activity", "setting": "[6]", "value": "Non-Toxic"}, {"measurement": "Activity", "setting": "[7]", "value": "Dose-dependent effect"}, {"measurement": "inhibition", "setting": "[8]", "value": "Dose-dependent effect"}, {"measurement": "Activity", "setting": "[9]", "value": "Dose-dependent effect"}, {"measurement": "inhibition", "setting": "[10]", "value": "Dose-dependent effect"}, {"measurement": "Activity", "setting": "[11]", "value": 100, "unit": "%"}, {"measurement": "CC50 at 48 h", "setting": "[12]", "value": "> 50", "unit": "µM"}, {"measurement": "Activity", "setting": "[13]", "value": "Dose-dependent effect"}, {"measurement": "inhibition", "setting": "[14]", "value": "91.4 to 97.7", "unit": "%"}, {"measurement": "inhibition", "setting": "[15]", "value": "Dose-dependent effect"}, {"measurement": "growth inhibition (GI)", "setting": "[16]", "value": "Non-Toxic"}, {"measurement": "inhibition", "setting": "[17]", "value": "Dose-dependent effect"}, {"measurement": "inhibition", "setting": "[18]", "value": "Dose-dependent effect"}, {"measurement": "Activity", "setting": "[19]", "value": "Non-Toxic"}, {"measurement": "inhibition", "setting": "[20]", "value": "Dose-dependent effect"}, {"measurement": "Activity", "setting": "[21]", "value": "Dose-dependent effect"}, {"measurement": "Activity", "setting": "[22]", "value": "Active"}, {"measurement": "Ratio IC50", "setting": "[23]", "value": 10}, {"measurement": "inhibition", "setting": "[24]", "value": "Dose-dependent effect"}, {"measurement": "HIF-1α accumulation inhibition (qualitative)", "setting": "[25]", "value": "Active"}]}
